The experiment addresses Protein cereblon/Indoleamine 2,3-dioxygenase 1 (Homo sapiens, UniProt P14902+Q96SW2). Nature of the experiment: Protac activity at IDO1/CRBN in IFNgamma-stimulated human U87 cells assessed as IDO1 degradation at 10 uM measured after 24 hrs by Western blotting analysis relative to control. It counts as cell-based. The procedure, abridged:
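U87 GBM cells primed with human IFNγ 50 ng/mL for 24 h, then exposed to PROTAC at 10 μM for 24 h. Lysates run on western blot; IDO1 bands quantified by densitometry and expressed as percent of normalized IDO1 protein level.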

Protein cereblon/Indoleamine 2,3-dioxygenase 1, sequence (P14902 whole entry, looked up): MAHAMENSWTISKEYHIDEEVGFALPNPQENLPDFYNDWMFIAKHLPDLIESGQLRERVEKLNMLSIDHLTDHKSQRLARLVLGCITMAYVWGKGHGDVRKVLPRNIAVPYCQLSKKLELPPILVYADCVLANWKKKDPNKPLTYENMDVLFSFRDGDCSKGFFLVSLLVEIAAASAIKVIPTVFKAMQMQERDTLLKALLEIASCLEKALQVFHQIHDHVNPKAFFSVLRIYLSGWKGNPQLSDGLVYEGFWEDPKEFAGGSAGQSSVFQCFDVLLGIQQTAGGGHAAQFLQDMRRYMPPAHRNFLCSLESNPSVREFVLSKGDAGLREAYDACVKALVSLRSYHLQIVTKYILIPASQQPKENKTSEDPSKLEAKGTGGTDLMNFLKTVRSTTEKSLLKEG
Protein cereblon/Indoleamine 2,3-dioxygenase 1, sequence (Q96SW2 whole entry, looked up): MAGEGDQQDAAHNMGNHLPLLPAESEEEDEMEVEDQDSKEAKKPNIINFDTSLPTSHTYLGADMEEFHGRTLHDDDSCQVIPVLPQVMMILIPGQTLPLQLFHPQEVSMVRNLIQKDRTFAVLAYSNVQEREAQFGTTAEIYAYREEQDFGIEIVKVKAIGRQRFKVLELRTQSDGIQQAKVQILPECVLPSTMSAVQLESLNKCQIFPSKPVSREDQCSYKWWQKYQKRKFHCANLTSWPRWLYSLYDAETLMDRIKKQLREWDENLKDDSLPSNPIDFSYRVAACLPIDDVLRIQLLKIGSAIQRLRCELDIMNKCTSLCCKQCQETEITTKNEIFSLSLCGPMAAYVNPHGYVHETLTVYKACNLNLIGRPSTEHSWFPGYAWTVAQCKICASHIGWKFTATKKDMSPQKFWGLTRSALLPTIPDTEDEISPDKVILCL

Take `C[C@@H](C(=O)Nc1ccc(OCCOCCNC(=O)COc2cccc3c2C(=O)N(C2CCC(=O)NC2=O)C3=O)cc1)[C@H]1CC[C@@H](c2ccnc3ccc(F)cc32)CC1` (some centres not stated): the Activity stood at 48%.
On to `C[C@@H](C(=O)Nc1ccc(Cl)c(OCCOCCOCCOCCOCCNc2cccc3c2C(=O)N(C2CCC(=O)NC2=O)C3=O)c1)[C@H]1CC[C@@H](c2ccnc3ccc(F)cc32)CC1` (some centres not stated), for which the Activity was 0%.
Consider `C[C@@H](C(=O)Nc1ccc(Cl)c(OCCOCCNc2cccc3c2C(=O)N(C2CCC(=O)NC2=O)C3=O)c1)[C@H]1CC[C@@H](c2ccnc3ccc(F)cc32)CC1` (some centres not stated), for which the Activity is 66%.
Regarding `C[C@@H](C(=O)Nc1ccc(OCCOCCOc2cccc3c2C(=O)N(C2CCC(=O)NC2=O)C3=O)cc1)[C@H]1CC[C@@H](c2ccnc3ccc(F)cc32)CC1` (some centres not stated), the Activity turned out to be 18%.
For `C[C@@H](C(=O)Nc1ccc(OC2CCN(C(=O)CCOCCNc3cccc4c3C(=O)N(C3CCC(=O)NC3=O)C4=O)CC2)cc1)[C@H]1CC[C@@H](c2ccnc3ccc(F)cc32)CC1` (some centres not stated), the Activity was 33%.
Turning to `C[C@@H](C(=O)Nc1ccc(OCCOCCOCCNc2cccc3c2C(=O)N(C2CCC(=O)NC2=O)C3=O)cc1)[C@H]1CC[C@@H](c2ccnc3ccc(F)cc32)CC1` (some centres not stated), the Activity was 77%.
For `C[C@@H](C(=O)Nc1ccc(OCCOCCOCCOCCOCCOCCNC(=O)COc2cccc3c2C(=O)N(C2CCC(=O)NC2=O)C3=O)cc1)[C@H]1CC[C@@H](c2ccnc3ccc(F)cc32)CC1` (some centres not stated), the Activity amounted to 46%.
As for `C[C@@H](C(=O)Nc1ccc(OC2CN(C(=O)CCOCCNC(=O)COc3cccc4c3C(=O)N(C3CCC(=O)NC3=O)C4=O)C2)cc1)[C@H]1CC[C@@H](c2ccnc3ccc(F)cc32)CC1` (some centres not stated), the Activity is 86%.
The figure for `C[C@@H](C(=O)Nc1ccc(OCCCCCCCNC(=O)COc2cccc3c2C(=O)N(C2CCC(=O)NC2=O)C3=O)cc1)[C@H]1CC[C@@H](c2ccnc3ccc(F)cc32)CC1` (some centres not stated) is 0%; for `C[C@@H](C(=O)Nc1ccc(OCCOCCOCCOCCOCCNC(=O)COc2cccc3c2C(=O)N(C2CCC(=O)NC2=O)C3=O)cc1)[C@H]1CC[C@@H](c2ccnc3ccc(F)cc32)CC1` (some centres not stated) it is 0%; for `C[C@@H](C(=O)Nc1ccc(OC2CN(C(=O)CCOCCOCCNC(=O)COc3cccc4c3C(=O)N(C3CCC(=O)NC3=O)C4=O)C2)cc1)[C@H]1CC[C@@H](c2ccnc3ccc(F)cc32)CC1` (some centres not stated) it is 9%.
On to `C[C@@H](C(=O)Nc1ccc(Cl)c(OCCOCCNC(=O)COc2cccc3c2C(=O)N(C2CCC(=O)NC2=O)C3=O)c1)[C@H]1CC[C@@H](c2ccnc3ccc(F)cc32)CC1` (some centres not stated), for which the Activity was 8%.
For `C[C@@H](C(=O)Nc1ccc(OC2CN(C(=O)CCOCCNc3cccc4c3C(=O)N(C3CCC(=O)NC3=O)C4=O)C2)cc1)[C@H]1CC[C@@H](c2ccnc3ccc(F)cc32)CC1` (some centres not stated), the Activity was 90%.
With `C[C@@H](C(=O)Nc1ccc(OCCCCCCCCCCNc2cccc3c2C(=O)N(C2CCC(=O)NC2=O)C3=O)cc1)[C@H]1CC[C@@H](c2ccnc3ccc(F)cc32)CC1` (some centres not stated), the Activity is 0%.
Regarding `C[C@@H](C(=O)Nc1ccc(OCCCCOc2cccc3c2C(=O)N(C2CCC(=O)NC2=O)C3=O)cc1)[C@H]1CC[C@@H](c2ccnc3ccc(F)cc32)CC1` (some centres not stated), the Activity worked out at 0%.
For `C[C@@H](C(=O)Nc1ccc(Cl)c(OCCOCCOCCOCCOCCOCCNC(=O)COc2cccc3c2C(=O)N(C2CCC(=O)NC2=O)C3=O)c1)[C@H]1CC[C@@H](c2ccnc3ccc(F)cc32)CC1` (some centres not stated), the Activity was 0%.
For `C[C@@H](C(=O)Nc1ccc(OC2CCN(C(=O)CCOCCOCCOc3cccc4c3C(=O)N(C3CCC(=O)NC3=O)C4=O)CC2)cc1)[C@H]1CC[C@@H](c2ccnc3ccc(F)cc32)CC1` (some centres not stated), the Activity amounted to 80%.
As to `C[C@@H](C(=O)Nc1ccc(Cl)c(OCCOCCOCCOCCOCCOCCNc2cccc3c2C(=O)N(C2CCC(=O)NC2=O)C3=O)c1)[C@H]1CC[C@@H](c2ccnc3ccc(F)cc32)CC1` (some centres not stated), the Activity worked out at 0%.
Regarding `C[C@@H](C(=O)Nc1ccc(Cl)c(OCCOCCOCCOCCOCCOc2cccc3c2C(=O)N(C2CCC(=O)NC2=O)C3=O)c1)[C@H]1CC[C@@H](c2ccnc3ccc(F)cc32)CC1` (some centres not stated), the Activity is 0%.
The figure for `C[C@@H](C(=O)Nc1ccc(Cl)c(OCCOCCOCCOCCOCCNC(=O)COc2cccc3c2C(=O)N(C2CCC(=O)NC2=O)C3=O)c1)[C@H]1CC[C@@H](c2ccnc3ccc(F)cc32)CC1` (some centres not stated) is 0%; for `C[C@@H](C(=O)Nc1ccc(OCCOCCOCCNC(=O)COc2cccc3c2C(=O)N(C2CCC(=O)NC2=O)C3=O)cc1)[C@H]1CC[C@@H](c2ccnc3ccc(F)cc32)CC1` (some centres not stated) it is 47%; for `C[C@@H](C(=O)Nc1ccc(OC2CCN(CCCOCCOCCOc3cccc4c3C(=O)N(C3CCC(=O)NC3=O)C4=O)CC2)cc1)[C@H]1CC[C@@H](c2ccnc3ccc(F)cc32)CC1` (some centres not stated) it is 0%.
As for `C[C@@H](C(=O)Nc1ccc(OCCCCNC(=O)COc2cccc3c2C(=O)N(C2CCC(=O)NC2=O)C3=O)cc1)[C@H]1CC[C@@H](c2ccnc3ccc(F)cc32)CC1` (some centres not stated), the Activity was found to be 10%.
The figure for `C[C@@H](C(=O)Nc1ccc(OCCOCCOCCOCCOCCOCCNc2cccc3c2C(=O)N(C2CCC(=O)NC2=O)C3=O)cc1)[C@H]1CC[C@@H](c2ccnc3ccc(F)cc32)CC1` (some centres not stated) is 0%; for `C[C@@H](C(=O)Nc1ccc(OC2CCN(CCCOCCOCCNC(=O)COc3cccc4c3C(=O)N(C3CCC(=O)NC3=O)C4=O)CC2)cc1)[C@H]1CC[C@@H](c2ccnc3ccc(F)cc32)CC1` (some centres not stated) it is 33%; for `C[C@@H](C(=O)Nc1ccc(OC2CCN(C(=O)CCOCCOCCNC(=O)COc3cccc4c3C(=O)N(C3CCC(=O)NC3=O)C4=O)CC2)cc1)[C@H]1CC[C@@H](c2ccnc3ccc(F)cc32)CC1` (some centres not stated) it is 81%.
For `C[C@@H](C(=O)Nc1ccc(OCCOCCOCCOCCOc2cccc3c2C(=O)N(C2CCC(=O)NC2=O)C3=O)cc1)[C@H]1CC[C@@H](c2ccnc3ccc(F)cc32)CC1` (some centres not stated), the Activity came to 0%.
Turning to `C[C@@H](C(=O)Nc1ccc(OCCOCCOCCOCCOCCNc2cccc3c2C(=O)N(C2CCC(=O)NC2=O)C3=O)cc1)[C@H]1CC[C@@H](c2ccnc3ccc(F)cc32)CC1` (some centres not stated), the Activity was 0%.
The figure for `C[C@@H](C(=O)Nc1ccc(OCCCCCCCCCCNC(=O)COc2cccc3c2C(=O)N(C2CCC(=O)NC2=O)C3=O)cc1)[C@H]1CC[C@@H](c2ccnc3ccc(F)cc32)CC1` (some centres not stated) is 0%; for `C[C@@H](C(=O)Nc1ccc(OCCOCCOCCOc2cccc3c2C(=O)N(C2CCC(=O)NC2=O)C3=O)cc1)[C@H]1CC[C@@H](c2ccnc3ccc(F)cc32)CC1` (some centres not stated) it is 94%; for `C[C@@H](C(=O)Nc1ccc(OCCOCCOCCOCCOCCOCCOc2cccc3c2C(=O)N(C2CCC(=O)NC2=O)C3=O)cc1)[C@H]1CC[C@@H](c2ccnc3ccc(F)cc32)CC1` (some centres not stated) it is 0%.
Turning to `C[C@@H](C(=O)Nc1ccc(Cl)c(OCCCCCCCCCNc2cccc3c2C(=O)N(C2CCC(=O)NC2=O)C3=O)c1)[C@H]1CC[C@@H](c2ccnc3ccc(F)cc32)CC1` (some centres not stated), the Activity was found to be 0%.
The figure for `C[C@@H](C(=O)Nc1ccc(Cl)c(OCCCCCCCCCOc2cccc3c2C(=O)N(C2CCC(=O)NC2=O)C3=O)c1)[C@H]1CC[C@@H](c2ccnc3ccc(F)cc32)CC1` (some centres not stated) is 16%.
The figure for `C[C@@H](C(=O)Nc1ccc(Cl)c(OCCOCCOc2cccc3c2C(=O)N(C2CCC(=O)NC2=O)C3=O)c1)[C@H]1CC[C@@H](c2ccnc3ccc(F)cc32)CC1` (some centres not stated) is 6%; for `C[C@@H](C(=O)Nc1ccc(Cl)c(OCCCNC(=O)COc2cccc3c2C(=O)N(C2CCC(=O)NC2=O)C3=O)c1)[C@H]1CC[C@@H](c2ccnc3ccc(F)cc32)CC1` (some centres not stated) it is 67%.
For `C[C@@H](C(=O)Nc1ccc(Cl)c(OCCOCCOCCNc2cccc3c2C(=O)N(C2CCC(=O)NC2=O)C3=O)c1)[C@H]1CC[C@@H](c2ccnc3ccc(F)cc32)CC1` (some centres not stated), the Activity is 71%.
As to `C[C@@H](C(=O)Nc1ccc(OC2CCN(C(=O)CCOCCNC(=O)COc3cccc4c3C(=O)N(C3CCC(=O)NC3=O)C4=O)CC2)cc1)[C@H]1CC[C@@H](c2ccnc3ccc(F)cc32)CC1` (some centres not stated), the Activity was found to be 38%.
Take `C[C@@H](C(=O)Nc1ccc(Cl)c(OCCOCCOCCOc2cccc3c2C(=O)N(C2CCC(=O)NC2=O)C3=O)c1)[C@H]1CC[C@@H](c2ccnc3ccc(F)cc32)CC1` (some centres not stated): the Activity turned out to be 88%.
Consider `C[C@@H](C(=O)Nc1ccc(OCCOCCOCCOCCNc2cccc3c2C(=O)N(C2CCC(=O)NC2=O)C3=O)cc1)[C@H]1CC[C@@H](c2ccnc3ccc(F)cc32)CC1` (some centres not stated), for which the Activity is 0%.
Turning to `C[C@@H](C(=O)Nc1ccc(OC2CCN(CCCOCCNC(=O)COc3cccc4c3C(=O)N(C3CCC(=O)NC3=O)C4=O)CC2)cc1)[C@H]1CC[C@@H](c2ccnc3ccc(F)cc32)CC1` (some centres not stated), the Activity came to 66%.
For `C[C@@H](C(=O)Nc1ccc(Cl)c(OCCOCCOCCOCCOCCOCCOc2cccc3c2C(=O)N(C2CCC(=O)NC2=O)C3=O)c1)[C@H]1CC[C@@H](c2ccnc3ccc(F)cc32)CC1` (some centres not stated), the Activity came to 0%.
As to `C[C@@H](C(=O)Nc1ccc(Cl)c(OCCOCCOCCOCCNc2cccc3c2C(=O)N(C2CCC(=O)NC2=O)C3=O)c1)[C@H]1CC[C@@H](c2ccnc3ccc(F)cc32)CC1` (some centres not stated), the Activity was found to be 0%.
Take `C[C@@H](C(=O)Nc1ccc(Cl)c(OCCCOc2cccc3c2C(=O)N(C2CCC(=O)NC2=O)C3=O)c1)[C@H]1CC[C@@H](c2ccnc3ccc(F)cc32)CC1` (some centres not stated): the Activity came to 49%.
The figure for `C[C@@H](C(=O)Nc1ccc(Cl)c(OCCCCCCNc2cccc3c2C(=O)N(C2CCC(=O)NC2=O)C3=O)c1)[C@H]1CC[C@@H](c2ccnc3ccc(F)cc32)CC1` (some centres not stated) is 0%; for `C[C@@H](C(=O)Nc1ccc(OC2CN(C(=O)CCOCCOCCNc3cccc4c3C(=O)N(C3CCC(=O)NC3=O)C4=O)C2)cc1)[C@H]1CC[C@@H](c2ccnc3ccc(F)cc32)CC1` (some centres not stated) it is 94%; for `C[C@@H](C(=O)Nc1ccc(OC2CCN(CCCOCCOc3cccc4c3C(=O)N(C3CCC(=O)NC3=O)C4=O)CC2)cc1)[C@H]1CC[C@@H](c2ccnc3ccc(F)cc32)CC1` (some centres not stated) it is 0%.
In the case of `C[C@@H](C(=O)Nc1ccc(OCCOCCNc2cccc3c2C(=O)N(C2CCC(=O)NC2=O)C3=O)cc1)[C@H]1CC[C@@H](c2ccnc3ccc(F)cc32)CC1` (some centres not stated), the Activity came to 23%.
